Source: ChEMBL document CHEMBL4340526, “Discovery and Mechanistic Study of Tailor-Made Quinoline Derivatives as Topoisomerase 1 Poison with Potent Anticancer Activity” (J Med Chem, 2019)
Active and inactive are the calls of the source. The rule behind the calls is not given here.

Columns and labels:
[1] = biological target: T1, DNA topoisomerase 1 (Homo sapiens, UniProt P11387); experiment: Poison activity at recombinant human TOP1 expressed in baculovirus infected Sf9 insect cells assessed as decrease in relaxed supercoiled pBS(SK+) DNA mobility measured after 30 mins by ethidium bromide staining based agarose gel electrophoresis
T1 sequence (P11387 whole entry): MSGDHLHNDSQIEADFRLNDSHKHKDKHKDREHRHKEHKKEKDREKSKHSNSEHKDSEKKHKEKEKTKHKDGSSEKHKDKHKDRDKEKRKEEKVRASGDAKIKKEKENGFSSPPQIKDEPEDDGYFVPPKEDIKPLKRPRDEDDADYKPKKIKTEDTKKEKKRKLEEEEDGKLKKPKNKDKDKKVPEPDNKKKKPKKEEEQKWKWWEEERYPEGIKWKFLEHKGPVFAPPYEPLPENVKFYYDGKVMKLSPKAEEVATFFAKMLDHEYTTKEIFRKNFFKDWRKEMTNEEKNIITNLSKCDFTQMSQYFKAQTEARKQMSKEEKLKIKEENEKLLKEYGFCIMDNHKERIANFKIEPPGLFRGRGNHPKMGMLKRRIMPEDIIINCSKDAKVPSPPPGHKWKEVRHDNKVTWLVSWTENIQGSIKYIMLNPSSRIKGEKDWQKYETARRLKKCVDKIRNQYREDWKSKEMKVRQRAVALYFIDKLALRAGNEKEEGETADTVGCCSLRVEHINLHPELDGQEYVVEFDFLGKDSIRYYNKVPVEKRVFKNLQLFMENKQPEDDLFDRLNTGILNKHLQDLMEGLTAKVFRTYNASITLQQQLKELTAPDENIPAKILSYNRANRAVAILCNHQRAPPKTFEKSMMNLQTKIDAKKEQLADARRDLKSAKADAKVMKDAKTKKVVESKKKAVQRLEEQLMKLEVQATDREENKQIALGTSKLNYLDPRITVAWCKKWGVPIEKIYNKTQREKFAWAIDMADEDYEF
Method in brief: (§1)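 Top1 is recombinant human enzyme purified from baculovirus-infected Sf-9 cells. Supercoiled pBS (SK+) DNA (90 fmol) is incubated with 30 fmol Top1 (3:1 DNA:enzyme molar ratio) in relaxation buffer, with compound added simultaneously, 30 min at 37 °C. Relaxed isomers are resolved on 1% agarose and percent relaxation inhibition is quantified. Triplicate, mean ± SD.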

[2] = biological target: T2, DNA topoisomerase 1 (Homo sapiens) (UniProt P11387); experiment: Poison activity at recombinant human TOP1 expressed in baculovirus infected Sf9 insect cells assessed as decrease in relaxed supercoiled pBS(SK+) DNA mobility at 100 uM measured after 30 mins by ethidium bromide staining based agarose gel electrophoresis relative to control; set-up: scale not given: the % may be the effect or the level left; method in brief: as §1
T2 sequence (whole entry): T1 sequence (P11387 whole entry)

[3] = Stability of the compound in human plasma assessed as parent compound remaining at […] measured after 2 hrs by LC-MS/MS analysis; type: ADME, cell-free; settings: read-out: Stability
Method in brief: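 Plasma is thawed, spun at 1400 RCF for 15 min at 4 °C, and supernatant used. Compound (final 1 μM, diluted from acetonitrile/water stock) is incubated in human plasma 2 h at 37 °C with gentle shaking. Aliquots at 0, 15, 30, 60 and 120 min are precipitated with acetonitrile containing internal standard and analyzed by LC–MS/MS. The 0 min reference uses heat-inactivated plasma (56 °C, 45 min). Value is mean % remaining at 2 h.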

[4] = biological target: T1, DNA topoisomerase 1; experiment: Poison activity at TOP1 in human MCF7 cells assessed as decrease in relaxed supercoiled pBS(SK+) DNA mobility measured after 30 mins by ethidium bromide staining based agarose gel electrophoresis; type: cell-based
Method in brief: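 The Top1 source is MCF7 whole-cell extract (endogenous enzyme). Extract is incubated with 0.3 μg supercoiled pBS (SK+) DNA and compound added together, 30 min at 37 °C, in relaxation buffer. Supercoiled and relaxed forms are separated on 1% agarose and percent relaxation inhibition is quantified. Triplicate, mean ± SD.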

[5] = biological target: T2, DNA topoisomerase 1 (Homo sapiens); experiment: Poison activity at recombinant human TOP1 expressed in baculovirus infected Sf9 insect cells assessed as decrease in relaxed supercoiled pBS(SK+) DNA mobility at 10 uM measured after 30 mins by ethidium bromide staining based agarose gel electrophoresis relative to control; set-up: scale not given: the % may be the effect or the level left; method in brief: as §1
[6] = Cytotoxicity against human NIH:OVCAR3 cells assessed as reduction in cell viability measured after 72 hrs by MTT assay; type: functional, cell-based; settings: OVCAR-3, 72 h
Method in brief: (§2)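 Cell lines are HCT116, HeLa, NIH:OVCAR-3, and primary TDP1+/+ and TDP1−/− mouse embryonic fibroblasts, each exposed to variable compound concentrations. Viability is measured by MTT. Percent inhibition at each concentration is calculated against untreated control, and IC50 is estimated from these values.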

[7] = tested on: MEF; experiment: Cytotoxicity against TDP1-deficient MEF cells assessed as reduction in cell viability measured after 72 hrs by MTT assay; type: functional, cell-based; settings: Mus musculus; method in brief: as §2
[8] = tested on: Calf thymus DNA; experiment: Displacement of ethidium bromide from calf thymus DNA at 200 uM by fluorescence assay; type: nucleic-acid assay; settings: Bos taurus
Method in brief: (§3)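 Ethidium displacement fluorescence at 25 °C in fluorescence buffer containing 1 μM EtBr and 5 nM calf thymus DNA, with compound titrated 0–300 μM. Emission is read at 590 nm with 510 nm excitation and plotted as % EtBr bound.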

[9] = tested on: HEK293; experiment: Cytotoxicity against HEK293 cells assessed as reduction in cell viability measured after 72 hrs by MTT assay; type: cell-based; settings: Homo sapiens, HEK293, 72 h
Method in brief: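 MTT cell survival assay in HEK293 cells (from the Developmental Therapeutics Program) exposed to a range of compound concentrations. Percent inhibition of viability at each concentration calculated relative to untreated control, and IC50 estimated from these values.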

[10] = tested on: MEF; experiment: Cytotoxicity against TDP1-positive MEF cells assessed as reduction in cell viability measured after 72 hrs by MTT assay; type: functional, cell-based; settings: Mus musculus; method in brief: as §2
[11] = tested on: DNA; experiment: Binding affinity to Escherichia coli pBS(SK+) DNA assessed as TOP1-mediated unwinding effect at 20 to 200 uM measured after 15 mins by EtBr staining based agarose gel electrophoresis method; type: nucleic-acid assay
Method in brief: (§4)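 Relaxed pBS (SK+) substrate made by treating supercoiled plasmid with excess Top1, then proteinase K digestion at 37 °C, phenol/chloroform extraction and ethanol precipitation. Reactions hold 50 fmol relaxed DNA with compound (20, 50, 100, 200 μM) and are incubated 15 min at 37 °C. Read-out is 1% agarose gel stained with 0.5 μg/mL EtBr under UV, scoring net negative supercoiling.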

[12] = tested on: HCT-116; experiment: Cytotoxicity against human HCT116 cells assessed as reduction in cell viability measured after 72 hrs by MTT assay; type: functional, cell-based; settings: HCT-116, 72 h; method in brief: as §2
[13] = tested on: Calf thymus DNA; experiment: Displacement of ethidium bromide from calf thymus DNA up to 300 uM by fluorescence assay; type: nucleic-acid assay; settings: Bos taurus; method in brief: as §3
[14] = tested on: DNA; experiment: Binding affinity to Escherichia coli pBS(SK+) DNA assessed as TOP1-mediated unwinding effect at 50 to 200 uM measured after 15 mins by EtBr staining based agarose gel electrophoresis method; type: nucleic-acid assay; method in brief: as §4
[15] = tested on: Calf thymus DNA; experiment: Displacement of ethidium bromide from calf thymus DNA at 50 uM by fluorescence assay; type: nucleic-acid assay; settings: Bos taurus
Method in brief: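 Fluorescence ethidium displacement run at 25 °C with 1 μM EtBr and 5 nM calf thymus DNA in fluorescence buffer. Test compound titrated over 0–300 μM. EtBr emission read at 590 nm with excitation at 510 nm. Result expressed as % EtBr remaining bound.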

SMILES	IC50 [1]	further results
CNc1c(-c2nnco2)cnc2ccc(-c3ccc(OC)cc3)cc12	> 10 µM	–
COc1ccccc1-c1ccc2ncc(-c3nnco3)c(NCCCn3ccnc3)c2c1	> 10 µM	–
CCOC(=O)c1cnc2ccc(-c3ccc(OC)c(OC)c3)cc2c1NCCCn1ccnc1	> 10 µM	–
COc1ccc(-c2ccc3ncc(-c4nnc(C)o4)c(NCCN4CCOCC4)c3c2)cc1OC	> 10 µM	–
Oc1ccc(-c2ccc3ncc(-c4nnco4)c(NCCCn4ccnc4)c3c2)cc1	> 10 µM	–
COc1ccc(-c2ccc3ncc(-c4nnco4)c(NCCN4CCOCC4)c3c2)cc1	> 10 µM	Activity [2]: 50%
CC[C@@]1(O)C(=O)OCc2c1cc1n(c2=O)Cc2cc3ccccc3nc2-1 [CAMPTOTHECIN]	–	remaining at 2 h [3]: 15.7%
Cc1ccc(-c2ccc3ncc(-c4nnco4)c(NCCCN4CCOCC4)c3c2)cc1	> 10 µM	–
CCOC(=O)c1cnc2ccc(-c3ccc(OC)cc3)cc2c1NCCCn1ccnc1	> 10 µM	–
COc1ccc(-c2ccc3ncc(-c4nnco4)c(NCCCN4CCOCC4)c3c2)cc1	1.79 µM	remaining at 2 h [3]: 83.4%; IC50 [4]: 2.51 µM
N#Cc1ccc(-c2ccc3ncc(-c4nnco4)c(NCCCn4ccnc4)c3c2)cc1	> 10 µM	–
COc1ccc(-c2ccc3ncc(-c4nnc(C)o4)c(NCCN4CCOCC4)c3c2)cc1	> 10 µM	–
Fc1ccc(-c2ccc3ncc(-c4nnco4)c(NCCCn4ccnc4)c3c2)cc1	> 10 µM	–
c1ccc(-c2ccc3ncc(-c4nnco4)c(NCCCn4ccnc4)c3c2)cc1	> 10 µM	Activity [5]: 40%
COc1ccc(-c2ccc3ncc(-c4nnco4)c(NCCCn4ccnc4)c3c2)cc1	–	IC50 [6]: 2.35 µM; IC50 [7]: 1.02 µM; Activity [8]: inactive; remaining at 2 h [3]: 93.3%; IC50 [9]: 8.34 µM; IC50 [10]: 2.91 µM; Activity [11]: inactive; IC50 [12]: 2.34 µM
COc1ccc(-c2ccc3ncc(-c4nnco4)c(NCCCN4CCOCC4)c3c2)cc1OC	> 10 µM	–
COc1cc([C@@H]2c3cc4c(cc3[C@@H](O[C@@H]3O[C@@H]5CO[C@@H](C)O[C@H]5[C@H](O)[C@H]3O)[C@H]3COC(=O)[C@H]23)OCO4)cc(OC)c1O	–	Activity [13]: inactive; Activity [14]: inactive
COc1ccc(-c2ccc3ncc(-c4nnco4)c(NCCN4CCOCC4)c3c2)cc1OC	> 10 µM	Activity [2]: 20%
COc1cc(NS(C)(=O)=O)ccc1Nc1c2ccccc2nc2ccccc12	–	Activity [14]: Active; Activity [15]: Active
COc1ccc(-c2ccc3ncc(-c4nnco4)c(NCCCn4ccnc4)c3c2)c(OC)c1	> 10 µM	–
COc1ccc(-c2ccc3ncc(-c4nnco4)c(NCCn4ccnc4)c3c2)cc1	> 10 µM	–
COc1ccc(-c2ccc3ncc(-c4nnco4)c(NCCCn4ccnc4)c3c2)cc1OC	> 10 µM	–
COc1ccc(-c2ccc3ncc(-c4nnco4)c(NCCCn4ccnc4)c3c2)c(C)c1	> 10 µM	–
COc1ccc(-c2ccc3ncc(-c4nnc(N)o4)c(NCCCn4ccnc4)c3c2)cc1	> 10 µM	–
COc1ccc(-c2ccc3ncc(-c4nnc(C)o4)c(NCCCn4ccnc4)c3c2)cc1	> 10 µM	–
